Assay results: ChEMBL document CHEMBL1149260, “Synthesis of tropeines and allosteric modulation of ionotropic glycine receptors” (J Med Chem, 2004)

Key:
[1] = molecular target: Serotonin 3 (5-HT3) receptor (Rattus norvegicus) (UniProt P35563+Q9JJ16); assay: Selectivity for glycine receptor measured as KA over 5HT3 receptor measured as IC50 in Wistar rat synaptosomal membranes; assay type: cell membranes
[2] = molecular target: T1, Serotonin 3 (5-HT3) receptor (Rattus norvegicus, UniProt P35563+Q9JJ16); assay: Displacement of [3H]granisetron from 5HT3 receptor in Wistar rat cerebral cortex synaptosomal membranes; assay type: cell membranes, Membrane
T1 sequence (P35563 whole entry): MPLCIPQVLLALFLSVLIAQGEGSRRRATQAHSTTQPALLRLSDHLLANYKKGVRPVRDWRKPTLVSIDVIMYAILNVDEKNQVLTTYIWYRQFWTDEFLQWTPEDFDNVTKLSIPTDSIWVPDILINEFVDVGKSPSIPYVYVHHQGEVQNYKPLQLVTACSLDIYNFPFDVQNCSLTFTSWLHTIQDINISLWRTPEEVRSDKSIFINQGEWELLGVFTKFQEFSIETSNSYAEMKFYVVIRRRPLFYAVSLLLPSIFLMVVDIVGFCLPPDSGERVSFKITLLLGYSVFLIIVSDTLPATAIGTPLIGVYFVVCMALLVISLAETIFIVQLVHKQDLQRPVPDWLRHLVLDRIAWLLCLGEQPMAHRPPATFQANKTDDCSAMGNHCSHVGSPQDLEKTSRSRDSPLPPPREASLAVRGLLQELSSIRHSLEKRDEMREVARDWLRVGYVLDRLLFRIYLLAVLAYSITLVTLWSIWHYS
T1 sequence (Q9JJ16 whole entry): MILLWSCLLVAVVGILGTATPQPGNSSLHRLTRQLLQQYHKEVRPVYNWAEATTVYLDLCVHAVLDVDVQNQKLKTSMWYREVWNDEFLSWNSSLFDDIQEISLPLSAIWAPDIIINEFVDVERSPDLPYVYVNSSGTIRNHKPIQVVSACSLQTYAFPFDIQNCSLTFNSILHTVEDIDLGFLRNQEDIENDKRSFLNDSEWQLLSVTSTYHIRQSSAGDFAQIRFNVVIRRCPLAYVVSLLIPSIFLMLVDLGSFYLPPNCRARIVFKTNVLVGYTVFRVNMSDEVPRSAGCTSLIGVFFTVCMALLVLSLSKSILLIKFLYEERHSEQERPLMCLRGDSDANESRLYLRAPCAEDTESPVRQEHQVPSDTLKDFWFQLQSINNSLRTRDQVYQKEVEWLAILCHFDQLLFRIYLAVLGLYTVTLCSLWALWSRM
How it was run: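 Male Wistar rat cerebral cortex plus hippocampus synaptosomal membranes, in 10 mM HEPES with 140 mM NaCl (pH 7.5). Incubated with 0.3 nM [3H]granisetron and varied tropeine concentrations for 2.5 h on ice. Nonspecific binding defined with 10 µM granisetron. Duplicate aliquots filtered on PEI-presoaked GF/B filters. Displacement curves fitted with variable slopes; 3-6 experiments.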

Rattus norvegicus = species on record: Rattus norvegicus; assay: Displacement of [3H]strychnine from glycine receptor in Wistar rat spinal cord synaptosomal membranes; assay type: cell membranes; details: Membrane

| Compound | Selectivity ratio [1] | IC50 [2] [nM] | -Log KA (Rattus norvegicus) |
| --- | --- | --- | --- |
| COc1cc(C(=O)O[C@@H]2C[C@H]3CC[C@@H](C2)N3C)cc(OC)c1OC | 0.23 | 231 | 5.97 |
| CN1[C@@H]2CC[C@H]1C[C@H](OC(=O)c1ccccc1)C2 (stereo in doubt; 2a) [listing 1 of 2 here] | – | 299 | – |
| O=C(O[C@@H]1C[C@H]2CC[C@@H](C1)N2)c1cccc(Cl)c1 | 33.7 | 692 | 7.65 |
| CN1[C@@H]2CC[C@H]1C[C@H](OC(=O)c1ccc([N+](=O)[O-])cc1)C2 | 0.2 | 1050 | 5.29 |
| Nc1cccc(C(=O)O[C@@H]2C[C@H]3CC[C@@H](C2)N3)c1 | 10.3 | 577 | 7.23 |
| CC1(C)Cc2cc(Cl)cc(C(=O)O[C@H]3C[C@H]4CC[C@@H](C3)N4)c2O1 | 3.37 | 56.2 | 7.74 |
| O=C(O[C@H]1C[C@H]2CC[C@@H](C1)N2)c1ccccc1 (stereo in doubt; 8) [listing 1 of 2 here] | – | 1000 | – |
| COc1cccc(C(=O)O[C@@H]2C[C@H]3CC[C@@H](C2)N3C)c1 | 0.87 | 71 | 7.08 |
| CN1[C@@H]2CC[C@H]1C[C@H](OC(=O)c1ccccc1)C2 (stereo in doubt; 2a) [listing 2 of 2 here] | 0.78 | – | 6.39 |
| CCN1[C@@H]2CC[C@H]1C[C@@H](OC(=O)c1ccccc1)C2 | 0.98 | 716 | 6.14 |
| O=C(O[C@H]1C[C@H]2CC[C@@H](C1)N2)c1ccccc1 (stereo in doubt; 8) [listing 2 of 2 here] | 0.98 | – | 5.96 |
| CN1[C@@H]2CC[C@H]1C[C@@H](NC(=O)c1cc(Cl)cc3c1OC(C)(C)C3)C2 | – | – | 6.57 |
| COc1cccc(C(=O)O[C@@H]2C[C@H]3CC[C@@H](C2)N3)c1 | 33.5 | 262 | 8.11 |
| CN1[C@@H]2CC[C@H]1C[C@@H](OC(=O)c1cc(Cl)cc3c1OC(C)(C)C3)C2 | 0.03 | 7.18 | 6.63 |
| CN1[C@@H]2CC[C@H]1C[C@H](OC(=O)c1cccc(Cl)c1)C2 | 0.15 | 67.9 | 6.31 |
| O=C(O[C@H]1C[C@H]2CC[C@@H](C1)N2)c1ccccc1 (stereo in doubt; 4a) [listing 1 of 2 here] | 161 | – | 7.98 |
| O=C(O[C@H]1C[C@H]2CC[C@@H](C1)N2)c1ccccc1 (stereo in doubt; 4a) [listing 2 of 2 here] | – | 1560 | – |
| CN1[C@@H]2CC[C@H]1C[C@H](OC(=O)c1ccccc1)C2 (stereo in doubt; 7) [listing 1 of 2 here] | 0.3 | – | 5.77 |
| CN1[C@@H]2CC[C@H]1C[C@H](OC(=O)c1ccccc1)C2 (stereo in doubt; 7) [listing 2 of 2 here] | – | 499 | – |
| CCc1ccc(C(=O)O[C@@H]2C[C@H]3CC[C@@H](C2)N3C)cc1 | 0.04 | 182 | 5.34 |
| CN1[C@@H]2CC[C@H]1C[C@@H](OC(=O)c1cc(Cl)cc(Cl)c1)C2 | – | – | 5.99 |
| CN1[C@@H]2CC[C@H]1C[C@H](OC(=O)c1ccc(C(C)(C)C)cc1)C2 | – | – | 4.53 |
| CN1[C@@H]2CC[C@H]1C[C@H](NC(=O)c1ccccc1)C2 | – | – | 4.8 |
| CN1[C@@H]2CC[C@H]1C[C@H](OC(=O)c1cccc([N+](=O)[O-])c1)C2 | – | – | 5.84 |
